Screens (PubChem BioAssay)
A selection: hits, their analogues and other compounds. The true share with any hit is near 3.8%.
NPY-Y2 PAM-ag – human NPY-Y2 potentiation or agonism, primary screen; activation, % at 3.6 µM; AID 1359; P49146; cells expressing NPY-Y2, potentiator/agonist read-out; 0.45% of 220,000 active; in the data active = activation above about 27%;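 note: cells stimulated with NPY near EC25 plus isoproterenol at EC100; 0% = vehicle plus submaximal agonist and 100% = vehicle plus saturating agonist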
Target sequence (P49146 whole entry, looked up): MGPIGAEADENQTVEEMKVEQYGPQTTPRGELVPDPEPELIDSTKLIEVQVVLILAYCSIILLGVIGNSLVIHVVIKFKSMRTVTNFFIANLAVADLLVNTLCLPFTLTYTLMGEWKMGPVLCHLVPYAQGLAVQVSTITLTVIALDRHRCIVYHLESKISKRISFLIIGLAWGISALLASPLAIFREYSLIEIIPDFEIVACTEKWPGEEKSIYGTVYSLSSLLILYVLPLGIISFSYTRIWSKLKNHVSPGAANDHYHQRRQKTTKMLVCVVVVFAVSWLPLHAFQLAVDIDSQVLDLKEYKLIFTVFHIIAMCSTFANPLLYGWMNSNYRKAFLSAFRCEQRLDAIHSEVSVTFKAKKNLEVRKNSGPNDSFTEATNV
NPY-Y1 antag – NPY-Y1 (human) receptor antagonism | P25929 | HEK293-CNG Y1 cells, membrane potential fluorescence; NPY at EC95, then isoproterenol | inhibition, % at 3.6 µM | 1% of 200,000 active;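 active = inhibition above the campaign mean inhibition of all tested compounds plus 3 SD, cut at about 20% in these data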;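 note: 0% = DMSO wells given NPY plus isoproterenol and 100% = isoproterenol alone without NPY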
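Material: HEK293 cells with Y1 receptor plus CNG channel; times: compound incubation 1 h at room temperature, readout 45 min post-stimulation; signal: fluorescence, membrane potential probe; read-out basis: fluorescence ratio normalized to % inhibition between controls; benchmarks: full-block control isoproterenol-only wells, zero-block control NPY plus isoproterenol wells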
NPY-Y2 antag – antagonists of human neuropeptide Y receptor Y2 | 0.99% of 140,000 active | P49146 | NPY-Y2 expressing cells, antagonist mode | inhibition, % at 2.7 µM; in the data active = inhibition above about 17%;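 note: 0% = vehicle with agonist challenge and 100% = reference antagonist with challenge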
RAM network inh – yeast RAM network inhibition; S. cerevisiae dse1pr::URA3 reporter, 5-FOA growth OD615, 2 d; analog-sensitive cbk1-as2 kinase mutant strain; inhibition, % at 50 µM; 1.8% of 190,000 active; AID 868;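 active = inhibition above a set limit, 3 SD over mean compound inhibition, cut at about 8.4% in these data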;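 note: 0% = DMSO-only wells with no growth and 100% = 10 µM 1-NA-PP1 full growth; inhibition rescues growth on 5-FOA so higher OD means more RAM inhibition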
Insulin prom inh – TRM-6 insulin promoter activity inhibition | inhibition, % at 2 µM | AID 1273 | 0.9% of 130,000 active | TRM-6 cells, insulin promoter-eGFP reporter, imaging; reporter expression induced with tamoxifen;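 active = inhibition above the mean plus 3 SD, with well images judged a real hit on visual review, cut at about 60% in these data, passing the limit was not always enough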
NPY-Y1 PAM-ag – human NPY-Y1 potentiation or agonism, primary screen; NPY-Y1 expressing cells, potentiator/agonist activation; activation, % at 3.6 µM; 0.37% of 220,000 active; AID 1304; in the data active = activation above about 33%, passing the limit was not always enough;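 note: cells stimulated with NPY at EC10 then isoproterenol at EC100; 0% = low agonist plus stimulus and 100% = saturating agonist plus stimulus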
Numbers without * were called inactive.

Screening COc1ccc(C)cc1NC(=O)C(Sc1nnc(Nc2cc(C)ccc2OC)s1)c1ccccc1 (centres undefined) returned NPY-Y2 PAM-ag 2, NPY-Y1 antag -3, NPY-Y2 antag 4, RAM network inh 8.5*, Insulin prom inh 8 and NPY-Y1 PAM-ag 6.
CN(C)c1ccc(/C=C/C=C2/SC(=S)N(c3ccccc3)C2=O)cc1 was read as NPY-Y2 PAM-ag 20, NPY-Y1 antag -3, NPY-Y2 antag 5, RAM network inh 11*, Insulin prom inh -296 and NPY-Y1 PAM-ag 45.
For CCNc1nc(CC)nc2c1oc1ccccc12 the results were NPY-Y2 PAM-ag 4, NPY-Y1 antag 9, NPY-Y2 antag 6, RAM network inh 0 and NPY-Y1 PAM-ag -13.
For Cc1ccccc1/C=N/Nc1ccnc2cc(Cl)ccc12 the results were NPY-Y2 PAM-ag 7, NPY-Y1 antag 3, NPY-Y2 antag 1, RAM network inh 2, Insulin prom inh 80* and NPY-Y1 PAM-ag 1.
For CCc1sc(N(C(=O)Cc2ccccc2)c2ccccc2)nc1-c1ccccc1 the results were NPY-Y2 PAM-ag 3, NPY-Y1 antag 15, NPY-Y2 antag 0, RAM network inh 11*, Insulin prom inh 0 and NPY-Y1 PAM-ag -12.
`O=c1c2ccccc2nc(SCCN2CCOCC2)n1CCc1ccccc1` gave NPY-Y2 PAM-ag -15, NPY-Y1 antag 7, RAM network inh -1 and NPY-Y1 PAM-ag -16.
For Cc1ccc(C(C(=O)NCc2ccc(F)cc2)N(CCCO)C(=O)C2COc3ccccc3O2)o1 (centres undefined) the results were NPY-Y2 PAM-ag 3, NPY-Y1 antag 1, RAM network inh 0, Insulin prom inh -20 and NPY-Y1 PAM-ag 3.
`O=C(/C=C\c1ccc(-c2ccccc2)o1)c1ccccc1` gave NPY-Y2 PAM-ag 4, NPY-Y1 antag 4, NPY-Y2 antag 1, RAM network inh 9.6* and NPY-Y1 PAM-ag -11.
Screening Cc1ccc(NC(=O)Cn2nc(C)c(S(=O)(=O)N(C)C)c2C)cc1 returned NPY-Y2 PAM-ag -1, NPY-Y1 antag 4, RAM network inh -1 and NPY-Y1 PAM-ag -3.
`NNC(=S)Nc1ccc(C(F)(F)F)cc1Cl` gave NPY-Y2 PAM-ag -18 and NPY-Y1 PAM-ag -3.
Screening Cc1nc2sc3c(c2c(=O)n1/N=C/c1ccco1)CCCC3 returned NPY-Y2 PAM-ag 103*, NPY-Y1 antag -14, NPY-Y2 antag 0, RAM network inh -1 and NPY-Y1 PAM-ag 104*.
`CC(C)CC(=O)OCC(=O)Nc1ccccc1Sc1ccccc1` gave NPY-Y2 PAM-ag 13, NPY-Y1 antag 1, NPY-Y2 antag 0, RAM network inh 1, Insulin prom inh 23 and NPY-Y1 PAM-ag 7.
Screening Clc1ccccc1CNCc1ccncc1 returned NPY-Y2 PAM-ag -4, NPY-Y1 antag -1, RAM network inh 1, Insulin prom inh 58 and NPY-Y1 PAM-ag 10.
CCCCNc1c2c3c(cccc3n(C)c1=O)C(=O)c1ccccc1-2 was read as NPY-Y2 PAM-ag 12, NPY-Y1 antag 3, NPY-Y2 antag 4, RAM network inh 9.2*, Insulin prom inh -433 and NPY-Y1 PAM-ag -4.
Screening Cc1ccc(-n2nnnc2SCCNS(=O)(=O)c2ccccc2)cc1C returned NPY-Y2 PAM-ag -10, NPY-Y1 antag 6, NPY-Y2 antag 1, RAM network inh 9.9* and NPY-Y1 PAM-ag -12.
Screening Nc1ccc(-c2nc3ccc(C(=O)O)cc3s2)cc1 returned NPY-Y2 PAM-ag 8, NPY-Y1 antag -8, NPY-Y2 antag -2, RAM network inh 9.1*, Insulin prom inh 33 and NPY-Y1 PAM-ag -7.
CC1(C)COCN1C(=O)c1ccc(Cl)c(Cl)c1 was read as NPY-Y2 PAM-ag -1, NPY-Y1 antag 13, RAM network inh 1 and NPY-Y1 PAM-ag 1.
Screening O=C(NC(=S)NCc1cccnc1)c1cccc2ccccc12 returned NPY-Y2 PAM-ag -6, NPY-Y1 antag 6, RAM network inh -1 and NPY-Y1 PAM-ag 5.
For O=C(O)c1ccccc1C(=O)NCCc1c(C(=O)O)[nH]c2ccc(Cl)cc12 the results were NPY-Y2 PAM-ag -5 and NPY-Y1 PAM-ag 11.
Screening COc1ccccc1CN(Cc1cc2c(C)ccc(C)c2[nH]c1=O)Cc1nnnn1Cc1ccco1 returned NPY-Y2 PAM-ag -3, NPY-Y1 antag 7, NPY-Y2 antag 4, RAM network inh 3, Insulin prom inh -26 and NPY-Y1 PAM-ag -14.
Screening COc1ccccc1NC(=S)Nc1cccc2cnccc12 returned NPY-Y2 PAM-ag 89*, NPY-Y1 antag -14, NPY-Y2 antag -3, RAM network inh 1 and NPY-Y1 PAM-ag 66*.
Screening COc1cc(NC(=O)CN(C)Cc2ccc(OC(F)F)cc2)c(C)cc1[N+](=O)[O-] returned NPY-Y2 PAM-ag -1, NPY-Y1 antag 8, NPY-Y2 antag 5, RAM network inh 1 and NPY-Y1 PAM-ag -11.
`O=C(N/N=C/c1ccccc1)c1ccc(N2CCOCC2)c([N+](=O)[O-])c1` gave NPY-Y2 PAM-ag -4, NPY-Y1 antag 7, NPY-Y2 antag 3, RAM network inh 3, Insulin prom inh -42 and NPY-Y1 PAM-ag 0.
Cc1cc(F)ccc1NCc1cccnc1 was read as NPY-Y2 PAM-ag 11, NPY-Y1 antag 1, NPY-Y2 antag 1, RAM network inh 0, Insulin prom inh -22 and NPY-Y1 PAM-ag 22.
Screening O=C(N/N=C/c1cc([N+](=O)[O-])c(N2CCOCC2)cc1N1CCOCC1)c1cccnc1 returned NPY-Y2 PAM-ag 10, NPY-Y1 antag 1, RAM network inh 1, Insulin prom inh 69* and NPY-Y1 PAM-ag 16.
`O=C(/C(=C/c1ccc(Cl)cc1)c1nc2ccccc2[nH]1)c1cccs1` gave NPY-Y2 PAM-ag -9, NPY-Y1 antag 23*, NPY-Y2 antag 46*, RAM network inh 0, Insulin prom inh 49 and NPY-Y1 PAM-ag -50.
For CN(CCc1ccccn1)c1ncnc2[nH]ncc12 the results were NPY-Y2 PAM-ag -4, NPY-Y1 antag 3, NPY-Y2 antag 2, RAM network inh 4, Insulin prom inh 75* and NPY-Y1 PAM-ag 5.
For CNC(=S)NNC(=O)c1cc(C(C)(C)C)nn1Cc1ccc(F)cc1 the results were NPY-Y2 PAM-ag 3 and NPY-Y1 PAM-ag -7.
